{"source": "ChEMBL document CHEMBL1157379", "about": "“Transcriptional response of Candida parapsilosis following exposure to farnesol” (2007)", "key": {"[1]": {"system": "Candida parapsilosis", "assay": "Increase in ARP3 gene expression in Candida parapsilosis CLIB214 at 50 uM after 2 hrs by microarray based transcriptional profiling relative to control", "format": "functional", "procedure,_shortened": "(§1)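 Strain CLIB214 grown overnight in YPD at 30°C, diluted to A600 0.2 in fresh YPD at 30°C. After 4 h (A600 0.8), farnesol (40 mM methanol stock) added to 50 μM final, or an equal methanol volume as control; cells harvested 2 h later. RNA was accepted only with a 28S/18S ratio of 1.6–2.2. Cy3/Cy5-dCTP-labelled cDNA was made from 25 μg total RNA. Hybridisation was to duplicate-spotted 68-mer oligo arrays (3,849 genes) at 42°C for about 16 h. Six individual comparisons.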"}, "[2]": {"system": "Candida parapsilosis", "assay": "Decrease in CGD gene ortholog accession number orf19.6281 expression in Candida parapsilosis CLIB214 at 50 uM after 2 hrs by microarray based transcriptional profiling relative to control", "format": "functional", "procedure,_shortened": "(§2)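 Cells in YPD at 30°C treated with 50 μM farnesol at 4 h, with a methanol control. RNA harvested 2 h later and kept only if 28S/18S ratio was 1.6–2.2 with no degradation. 25 μg total RNA oligo-dT primed and labeled with Cy3/Cy5-dCTP. Labeled cDNA hybridized about 16 h at 42°C to duplicate-spotted 68-mer oligo arrays. Six individual comparisons analyzed statistically.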"}, "[3]": {"system": "Candida parapsilosis", "assay": "Increase in GRP2 gene expression in Candida parapsilosis CLIB214 by RT-PCR", "format": "functional, organism-based", "procedure,_shortened": "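Cultures in YPD at 30°C, diluted to A600 0.2; 50 μM farnesol (final) or methanol added at 4 h, RNA harvested 2 h later. RT-PCR: 95°C hot start 1 min 30 s, then 26 cycles (95°C 40 s, 55°C 2 min, 72°C 3 min), final 72°C 5 min; each gene signal normalized to ACT1.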"}, "[4]": {"system": "Candida parapsilosis", "assay": "Increase in RPS6A gene expression in Candida parapsilosis CLIB214 at 50 uM after 2 hrs by microarray based transcriptional profiling relative to control", "format": "functional", "procedure,_shortened": "(§3)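 Strain grown overnight in YPD at 30°C, diluted to A600 0.2 in YPD at 30°C; farnesol (40 mM methanol stock) added at 4 h (A600 0.8), final 50 μM; methanol-only control. Cells collected 2 h later for RNA. Labelled cDNA from 25 μg total RNA (Cy3/Cy5-dCTP) hybridized to 68-mer oligo arrays at 42°C ~16 h; six individual comparisons analysed statistically.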"}, "[5]": {"system": "Candida parapsilosis", "assay": "Decrease in CGD gene ortholog accession number orf19.530 expression in Candida parapsilosis CLIB214 at 50 uM after 2 hrs by microarray based transcriptional profiling relative to control", "format": "functional", "procedure,_shortened": "as §2"}, "[6]": {"system": "Candida parapsilosis", "assay": "Increase in GAR1 gene expression in Candida parapsilosis CLIB214 at 50 uM after 2 hrs by microarray based transcriptional profiling relative to control", "format": "functional", "procedure,_shortened": "as §3"}, "[7]": {"system": "Candida parapsilosis", "assay": "Increase in STP2 gene expression in Candida parapsilosis CLIB214 at 50 uM after 2 hrs by microarray based transcriptional profiling relative to control", "format": "functional", "procedure,_shortened": "as §3"}, "[8]": {"system": "Candida parapsilosis", "assay": "Increase in CGD gene ortholog accession number orf19.1230 expression in Candida parapsilosis CLIB214 at 50 uM after 2 hrs by microarray based transcriptional profiling relative to control", "format": "functional", "procedure,_shortened": "as §1"}, "[9]": {"system": "Candida parapsilosis", "assay": "Antifungal activity against Candida parapsilosis CLIB214 assessed as growth inhibition in presence of 10% fetal calf serum at 37 degC", "format": "functional, organism-based", "procedure,_shortened": "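YPD cultures started at A600 0.2, supplemented with 10% (vol/vol) fetal calf serum, and grown at 30°C or 37°C. Farnesol added with the serum. Growth monitored by A600 or cell counting.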"}, "[10]": {"system": "Candida parapsilosis", "assay": "Decrease in HOS2 gene expression in Candida parapsilosis CLIB214 at 50 uM after 2 hrs by microarray based transcriptional profiling relative to control", "format": "functional", "procedure,_shortened": "as §1"}}, "note": "Calls of active or inactive are those of the source. No cut-off for these calls is given here.", "data": [{"smiles": "CC(C)=CCC/C(C)=C/CC/C(C)=C/CO", "note": "[FARNESOL]", "values": [{"measurement": "fold change (FC)", "setting": "[1]", "value": 1.67}, {"measurement": "fold change (FC)", "setting": "[2]", "value": 1.72}, {"measurement": "Activity", "setting": "[3]", "value": "Active"}, {"measurement": "fold change (FC)", "setting": "[4]", "value": 1.61}, {"measurement": "fold change (FC)", "setting": "[5]", "value": 1.89}, {"measurement": "fold change (FC)", "setting": "[6]", "value": 2.89}, {"measurement": "fold change (FC)", "setting": "[7]", "value": 1.63}, {"measurement": "fold change (FC)", "setting": "[8]", "value": 1.53}, {"measurement": "Activity", "setting": "[9]", "value": "inactive"}, {"measurement": "fold change (FC)", "setting": "[10]", "value": 2.62}]}]}
